Measurements as given in ChEMBL document CHEMBL1143542, “Structure-activity relationships of bivalent aminoglycosides and evaluation of their microbiological activities” (2005).
≈ marks a conversion by molar mass, not a printed value.

How the values were obtained:
Pseudomonas aeruginosa [1] = assay: Susceptibility testing against Pseudomonas aeruginosa PAE_NUH21; I=Intermediate; type: functional, organism-based
Summary of the method: (§1)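 Disk diffusion susceptibility profiling against a panel of empirically used antipseudomonal antibiotics. Each strain was categorised as susceptible (S) or intermediate (I).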

Pseudomonas aeruginosa [2] = assay: Susceptibility testing against Pseudomonas aeruginosa PAE_NUH19; R=Resistant; type: functional, organism-based
Summary of the method: (§2)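 Disk diffusion susceptibility profiling of P. aeruginosa reference and clinical isolates against empirically used antipseudomonal antibiotics. Each isolate was categorised as susceptible, intermediate or resistant.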

Pseudomonas aeruginosa [3] = assay: (§3) Susceptibility testing against Pseudomonas aeruginosa PAE_NUH04; R=Resistant; type: functional, organism-based; summary of the method: as §2
Pseudomonas aeruginosa [4] = assay: (§4) Susceptibility testing against Pseudomonas aeruginosa PAE_NUH05; R=Resistant; type: functional, organism-based; summary of the method: as §2
Pseudomonas aeruginosa [5] = assay: (§5) Susceptibility testing against Pseudomonas aeruginosa PAE_NUH02; R=Resistant; type: functional, organism-based; summary of the method: as §2
Pseudomonas aeruginosa [6] = assay: (§6) Susceptibility testing against Pseudomonas aeruginosa PAE_NUH23; R=Resistant; type: functional, organism-based; summary of the method: as §2
Pseudomonas aeruginosa [7] = assay: Susceptibility testing against Pseudomonas aeruginosa PAE_NUH07; R=Resistant; type: functional, organism-based; summary of the method: as §2
Pseudomonas aeruginosa [8] = assay: Susceptibility testing against Pseudomonas aeruginosa PAE_NUH24; R=Resistant; type: functional, organism-based; summary of the method: as §2
Pseudomonas aeruginosa [9] = assay: Susceptibility testing against Pseudomonas aeruginosa PAE_NUH22; R=Resistant; type: functional, organism-based; summary of the method: as §2
Pseudomonas aeruginosa [10] = assay: (§7) Susceptibility testing against Pseudomonas aeruginosa PAE_NUH06; R=Resistant; type: functional, organism-based; summary of the method: as §2
Pseudomonas aeruginosa [11] = assay: (§8) Susceptibility testing against Pseudomonas aeruginosa PAE_NUH01; R=Resistant; type: functional, organism-based; summary of the method: as §2
Pseudomonas aeruginosa [12] = assay: Susceptibility testing against Pseudomonas aeruginosa PAE_NUH18; R=Resistant; type: functional, organism-based; summary of the method: as §2
Pseudomonas aeruginosa [13] = assay: Susceptibility testing against Pseudomonas aeruginosa ATCC 27853; S=Susceptible; type: functional, organism-based; summary of the method: as §1
Pseudomonas aeruginosa [14] = assay: Susceptibility testing against Pseudomonas aeruginosa PAE_NUH17; R=Resistant; type: functional, organism-based; summary of the method: as §2
Pseudomonas aeruginosa [15] = assay: Susceptibility testing against Pseudomonas aeruginosa PAE_NUH20; R=Resistant; type: functional, organism-based; summary of the method: as §2
Pseudomonas aeruginosa [16] = assay: (§9) Susceptibility testing against Pseudomonas aeruginosa PAE_NUH03; R=Resistant; type: functional, organism-based; summary of the method: as §2
Pseudomonas aeruginosa [17] = assay: Susceptibility testing against Pseudomonas aeruginosa PAE_NUH25; R=Resistant; type: functional, organism-based; summary of the method: as §2
Pseudomonas aeruginosa [18] = assay: Susceptibility testing against Pseudomonas aeruginosa PAE_NUH19; S=Susceptible; type: functional
Pseudomonas aeruginosa [19] = assay: Susceptibility testing against Pseudomonas aeruginosa PAE_NUH18; S=Susceptible; type: functional
Pseudomonas aeruginosa [20] = assay: as §3; type: functional
Enterococcus faecalis = assay: In vitro minimum inhibitory concentration against Enterococcus faecalis 29212; range is 8-32 ug/ml; type: functional
Summary of the method: (§10)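 Broth microdilution following CLSI M100-S12. Stocks were 10 mg/mL in water, diluted in Mueller–Hinton broth to a top level of 128, then serially 2-fold in plates. Bacteria in cation-adjusted Mueller–Hinton broth were mixed 1:1 with drug and incubated 16–20 h at 35 °C. MIC was the lowest concentration with no visible growth. Run in duplicate with no-antibiotic and no-inoculum (sterility) controls.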

Pseudomonas aeruginosa [21] = assay: Susceptibility testing against Pseudomonas aeruginosa PAE_NUH22; S=Susceptible; type: functional
Pseudomonas aeruginosa [22] = assay: Susceptibility testing against Pseudomonas aeruginosa PAE_NUH07; S=Susceptible; type: functional; summary of the method: as §1
Pseudomonas aeruginosa [23] = assay: as §8; type: functional
Pseudomonas aeruginosa [24] = assay: Minimum inhibitory concentration against Pseudomonas aeruginosa ATCC 27853; Range is 0.25-1; type: functional
Pseudomonas aeruginosa [25] = assay: as §4; type: functional
Pseudomonas aeruginosa [26] = assay: as §5; type: functional
Staphylococcus aureus [27] = assay: In vitro minimum inhibitory concentration against Staphylococcus aureus ATCC 29213; Range is 0.12-1; type: functional
Pseudomonas aeruginosa [28] = assay: as §7; type: functional
Staphylococcus aureus [29] = assay: In vitro minimum inhibitory concentration against Staphylococcus aureus MRSA 3359; type: functional; summary of the method: as §10
Escherichia coli = assay: In vitro minimum inhibitory concentration against Escherichia coli ATCC 25922; Range is 0.25-1; type: functional
Pseudomonas aeruginosa [30] = assay: Minimum inhibitory concentration against Pseudomonas aeruginosa PAO-1; Range is 0.25-1; type: functional
Pseudomonas aeruginosa [31] = assay: Susceptibility testing against Pseudomonas aeruginosa PAE_NUH17; S=Susceptible; type: functional
Pseudomonas aeruginosa [32] = assay: Susceptibility testing against Pseudomonas aeruginosa PAE_NUH25; S=Susceptible; type: functional
Pseudomonas aeruginosa [33] = assay: Susceptibility testing against Pseudomonas aeruginosa PAE_NUH21; S=Susceptible; type: functional
Pseudomonas aeruginosa [34] = assay: as §9; type: functional
Pseudomonas aeruginosa [35] = assay: Susceptibility testing against Pseudomonas aeruginosa PAE_NUH20; S=Susceptible; type: functional
Pseudomonas aeruginosa [36] = assay: Minimum inhibitory concentration against Pseudomonas aeruginosa ATCC 27853; type: functional; summary of the method: as §10
Pseudomonas aeruginosa [37] = assay: Susceptibility testing against Pseudomonas aeruginosa PAE_NUH24; S=Susceptible; type: functional
Pseudomonas aeruginosa [38] = assay: as §6; type: functional

CN(C)[C@@H]1C(O)=C(C(N)=O)C(=O)[C@@]2(O)C(O)=C3C(=O)c4c(O)cccc4[C@@](C)(O)[C@H]3C[C@@H]12
Activity (Pseudomonas aeruginosa [1]): Partial resistance | Activity (Pseudomonas aeruginosa [2]): Resistant | Activity (Pseudomonas aeruginosa [3]): Resistant | Activity (Pseudomonas aeruginosa [4]): Resistant | Activity (Pseudomonas aeruginosa [5]): Resistant | Activity (Pseudomonas aeruginosa [6]): Resistant | Activity (Pseudomonas aeruginosa [7]): Resistant | Activity (Pseudomonas aeruginosa [8]): Resistant | Activity (Pseudomonas aeruginosa [9]): Resistant | Activity (Pseudomonas aeruginosa [10]): Resistant | Activity (Pseudomonas aeruginosa [11]): Resistant | Activity (Pseudomonas aeruginosa [12]): Resistant | Activity (Pseudomonas aeruginosa [13]): Susceptible | Activity (Pseudomonas aeruginosa [14]): Resistant | Activity (Pseudomonas aeruginosa [15]): Resistant | Activity (Pseudomonas aeruginosa [16]): Resistant | Activity (Pseudomonas aeruginosa [17]): Resistant

NC[C@H]1O[C@H](O[C@H]2[C@H](O)[C@@H](O[C@H]3O[C@H](CO)[C@@H](O)[C@H](N)[C@H]3O)[C@H](N)C[C@@H]2N)[C@H](N)C[C@@H]1O [TOBRAMYCIN]
MIC (Pseudomonas aeruginosa [18]): 0.5 µg/mL (≈ 1.07 µM) | MIC (Pseudomonas aeruginosa [19]): 0.5 µg/mL (≈ 1.07 µM) | MIC (Pseudomonas aeruginosa [20]): 100 µg/mL (≈ 214 µM) | MIC (Enterococcus faecalis): 32 µg/mL (≈ 68.4 µM) | MIC (Pseudomonas aeruginosa [21]): 0.25 µg/mL (≈ 0.535 µM) | MIC (Pseudomonas aeruginosa [22]): 6.3 µg/mL (≈ 13.5 µM) | MIC (Pseudomonas aeruginosa [23]): > 200 µg/mL | MIC (Pseudomonas aeruginosa [24]): 1 µg/mL (≈ 2.14 µM) | MIC (Pseudomonas aeruginosa [25]): 100 µg/mL (≈ 214 µM) | MIC (Pseudomonas aeruginosa [26]): 50 µg/mL (≈ 107 µM) | MIC (Staphylococcus aureus [27]): 1 µg/mL (≈ 2.14 µM) | MIC (Pseudomonas aeruginosa [28]): 100 µg/mL (≈ 214 µM) | MIC (Staphylococcus aureus [29]): > 64 µg/mL | MIC (Escherichia coli): 1 µg/mL (≈ 2.14 µM) | MIC (Pseudomonas aeruginosa [30]): 1 µg/mL (≈ 2.14 µM) | MIC (Pseudomonas aeruginosa [31]): 1 µg/mL (≈ 2.14 µM) | MIC (Pseudomonas aeruginosa [32]): 0.5 µg/mL (≈ 1.07 µM) | MIC (Pseudomonas aeruginosa [33]): 1 µg/mL (≈ 2.14 µM) | MIC (Pseudomonas aeruginosa [34]): 50 µg/mL (≈ 107 µM) | MIC (Pseudomonas aeruginosa [35]): 2 µg/mL (≈ 4.28 µM) | MIC (Pseudomonas aeruginosa [36]): 1 µg/mL (≈ 2.14 µM) | MIC (Pseudomonas aeruginosa [37]): 1 µg/mL (≈ 2.14 µM) | MIC (Pseudomonas aeruginosa [38]): > 32 µg/mL
